# Screening data (PubChem)
# FLuc stim CS: FLuc activators, initial screening, artefact control for FLuc-dependent activation tests, biochemical, ATPlite luminescence | ATPlite luciferase biochemical, 10 min; 0 = ATP-free wells, 1 = DMSO control | AID 1027, 2008 | 200,000 tested, under 10 active | activation factor at 10 µM;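 active means luciferase activation factor, scaled between plate controls, of at least 2 with compound at 10 µM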
#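 Material: luciferase plus luciferin reagent, cell-free. Medium: PBS buffer for ATP. Also added: ATP substrate, dispensed from a 10.24 µM working solution in PBS. Doses: test compounds dosed from 2 mM stocks in 100% DMSO. Incubation: 10 min post-reagent at room temperature. Technique: light output (luminescence). Read-out basis: luminescence gain marking luciferase activators.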
# Diaph act CS: compounds boosting diaphorase resazurin reduction – biochemical, uHTS, resorufin fluorescence, counter-screen for diaphorase-coupled primary assays, primary screen; Diaphorase/resazurin coupled assay, 16 min; hits give high values; 1 = vehicle wells, 0 = NADH-free wells; activation factor at 20 µM; 0.005% of 190,000 active; AID 1229, 2008;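 active means diaphorase activity raised at least twofold by the compound at 20 µM; inactive means activation factor below 2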
#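 Material: Clostridium kluyveri diaphorase, purified enzyme; Quantity: enzyme 0.07 U/mL final; Medium: HEPES pH 7.4 buffer with MgCl2 and Tween 20; Dosing: single compound dose of 20 µM, 1% DMSO final; Schedule: 16 min reaction at room temperature; Measured by: red resorufin fluorescence at 544/590 nm excitation/emission.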
# PMI act hi M6P: human PMI activators, high substrate, primary screen, biochemical, fluorescence intensity, near-saturating mannose 6-phosphate; 0.34% of 190,000 active; coupled PMI enzyme assay, resazurin fluorescence, 20 min; hits give high values; 1 = untreated enzyme, 0 = substrate-free blank; activation factor at 20 µM;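 active means activation factor of 2 or more at 20 µM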
# Target sequence (P34949 whole entry, looked up): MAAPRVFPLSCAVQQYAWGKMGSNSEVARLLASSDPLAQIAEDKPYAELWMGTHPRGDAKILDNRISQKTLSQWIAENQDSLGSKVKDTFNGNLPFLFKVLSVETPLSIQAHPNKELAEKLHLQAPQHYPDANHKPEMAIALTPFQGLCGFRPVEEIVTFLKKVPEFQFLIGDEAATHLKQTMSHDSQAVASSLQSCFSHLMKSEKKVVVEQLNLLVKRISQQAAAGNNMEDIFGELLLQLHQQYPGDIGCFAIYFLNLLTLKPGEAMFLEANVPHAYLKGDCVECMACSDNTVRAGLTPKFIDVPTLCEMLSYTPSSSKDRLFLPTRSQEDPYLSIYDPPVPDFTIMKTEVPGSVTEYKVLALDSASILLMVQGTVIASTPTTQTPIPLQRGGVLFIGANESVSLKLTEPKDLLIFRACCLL
#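 Test system: human phosphomannose isomerase with PGI, G6PDH, diaphorase coupling enzymes / Doses: 20 µM compound, 1% DMSO / Times: enzyme reaction with compound 20 min at room temperature / Measured by: Diaphorase-driven resazurin-to-resorufin fluorescence, excitation 544, emission 590 nm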
# Diaph inh CS: diaphorase inhibitors and chemical oxidizers, primary screen, counter-screen for diaphorase-coupled primary assays, biochemical, uHTS, resorufin fluorescence | inhibition, % at 20 µM | AID 1217, 2008 | diaphorase resazurin-to-resorufin fluorescence, NADH, 16 min; bacterial (C. kluyveri) enzyme, not human | 0.69% of 190,000 active;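 active means primary screen inhibition at 20 µM above a set limit, cut at about 50% in these data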;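 further: plate controls were DMSO with full reaction for no effect and wells lacking NADH for full effect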
#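 System: Bacterial diaphorase enzyme (C. kluyveri) | Incubation: 16-min room-temperature incubation before reading | Benchmarks: No-NADH positive control and DMSO neutral control | Measured by: Resorufin fluorescence 544/590 nm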
# FLuc inh counter: firefly luciferase enzyme inhibitors, primary screen, artefact control for luciferase-based inhibitor screens, biochemical, luminescence, ATPLite; 1.5% of 200,000 active; Luciferin 4-monooxygenase (Photinus pyralis), P08659; inhibition, % at 10 µM; 10 min;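 active means inhibition above about 50% when tested at 10 µM, limit read from the data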
# PMI act: activators of human PMI, primary screen, biochemical, fluorescence intensity, near-Km mannose 6-phosphate; Mannose-6-phosphate isomerase (Homo sapiens), P34949; purified human PMI, coupled resazurin fluorescence, 20 min; hits give high values; 1 = vehicle control, 0 substrate-free wells; activation factor at 20 µM; 0.005% of 190,000 active; AID 1214, 2008;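 active means activation factor of 2 or more at 20 µM, relative to plate controls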
# The depositor's hits bear a star; x = not tested or not shown. The list is not random: actives were taken first. Their share in the collection is about 2.5%.
SMILES,FLuc stim CS,Diaph act CS,PMI act hi M6P,Diaph inh CS,FLuc inh counter,PMI act
COc1ccc(-c2nc(CN3CCCCC3c3nccn3C)c(C)o2)c(C)c1C (configuration not stated),1.1,1,1,2,-5,0.9
CC(=O)OCCCNc1cc(SCc2ccco2)c2nonc2c1[N+](=O)[O-],1,0.1,0.6,87*,-2,0.6
COc1ccc(N2C3=C(CC4=C2CCCC4=O)C(=O)CCC3)cc1,1.1,0.4,0.5,64*,-9,0.7
O=C(C1=NN(c2ccccc2)C2C(=O)N(c3ccccc3Cl)C(=O)C12)c1ccccc1 (configuration not stated),1,1,1,5,-4,0.9
COc1cc(CNc2ccc(N3CCCC3)cc2)ccc1OCc1ccccc1,0.7,0.5,0.3,47,35,0.1
O=C(NC(=S)Nc1ccc(Br)cn1)c1cncc(Br)c1,0.6,0.9,0.9,15,42,0.8
Cc1ccc(N/N=C/c2c(O)cc(C)oc2=O)cc1,0.3,0.8,2.2*,20,68*,1.4
C[C@@H](C(=O)NCCc1c[nH]c2ccccc12)[C@@H]1C[C@@]1(C)[C@@H](NC(=O)OCc1ccccc1)c1ccccc1,1,0.7,0.8,28,-1,0.8
COc1ccc2c(=O)c3c(=O)n(Cc4ccco4)c(-c4ccco4)nc3oc2c1,1,0.5,0.9,52*,-2,0.9
Cc1cc(/C=C2/C(=N)N3C(=NC2=O)SN=C3S(C)(=O)=O)c(C)n1-c1ccc(F)cc1,0.3,0.7,1.3,34,70*,1.4
Cc1csc(C(=O)O)c1NC(=O)c1cccc([N+](=O)[O-])c1,1.1,1.2,1.1,-20,-5,1.1
CCOC(=O)Cn1nc(C)c(NC(=O)COc2ccccc2[N+](=O)[O-])c1C,1.1,1,1,4,-8,1
COc1cc(C(=O)O/N=C2\C=CC(=O)C=C2C)cc(OC)c1OC,1,0.4,0.4,58*,-4,0.5
CCN(c1ccc(NC(=O)CN2C(=O)NC3(CCOc4ccccc43)C2=O)cc1)C(C)C (configuration not stated),1,0.7,0.8,33,1,0.8
Nc1cc2c(cc1C(=O)c1ccc(Cl)cc1)OCCO2,1,0.8,0.8,19,-1,0.9
CC(C)c1ccc(CCNC(=O)c2ccc([N+](=O)[O-])cc2)cc1,1,0.9,1,11,0,0.9
O=C(/C=C/c1ccc(F)cc1)N1CCCN(C(=O)/C=C/c2ccc(F)cc2)CC1,0.9,1,1,-2,5,1
O=C(CSC(=S)N1CCCCC1)c1ccccc1,0.2,0.9,0.9,14,76*,0.9
c1ccc(N2CCN(c3nc4cc5c(cc4s3)OCO5)CC2)cc1,0.7,0.9,0.9,10,29,0.8
COCCNc1c(-c2cc3ccc(C)c(C)c3[nH]c2=O)nc2ccccn12,0.3,0.9,0.8,10,70*,0.9
COc1cc(CNc2ccc(N3CCCC3)cc2)ccc1OCc1ccccc1F,0.4,0.6,0.4,38,57*,0.7
CC1=NN(c2ccccc2)C(=O)/C1=C/c1ccc[nH]1,1,0.9,1,12,3,1
C=CCn1c2ccccc2c2nnc(SCN3C(=O)c4ccccc4C3=O)nc21,1.1,0.8,0.9,20,-6,0.8
CCOc1ccc(NC(=O)Cc2ccccc2)c([N+](=O)[O-])c1,1,0.9,1,8,-1,1
Cc1[nH]c2ccccc2c1C(=O)CSC(=S)N(C)C1CCCCC1,0.9,0.8,1,22,9,1
SMILES,FLuc stim CS,Diaph act CS,PMI act hi M6P,Diaph inh CS,FLuc inh counter,PMI act
Cc1cccc(C(=O)N=c2c(C#N)cc3c(=O)n4cccc(C)c4nc3n2Cc2ccco2)c1,1,0.4,1.1,60*,-1,1
CNc1ccc(/C=C2\CSc3ccccc3C2=O)cc1[N+](=O)[O-],0.4,0.9,1,10,55*,1.1
CC1=NN(c2ccccc2)C(=O)/C1=C/c1cccs1,0.9,0.9,0.9,14,12,1
CCC(C)N(C(=O)COc1ccc(NC(C)=O)cc1)C1CCS(=O)(=O)C1 (configuration not stated),1.1,0.9,1.1,6,-6,1.2
O=C(O)c1cccc(N/N=C/C2=C(Cl)c3cc(Cl)ccc3SC2)c1,1,0.8,2.5*,17,3,1.7
Cc1ccccc1OCCn1nc(C(=O)O)c2ccccc2c1=O,1.1,0.8,0.9,24,-9,0.9
CC(/C=N\NC(=O)c1cc(C)oc1C)=C\c1ccccc1,0.2,0.9,1,15,76*,1
Cc1ccc(NC(=S)N2CCCCC2CO)cc1C (configuration not stated),0.9,1,0.9,0,11,0.9
NC(=O)c1c(NC(=O)CSc2nnc(-c3ccco3)n2-c2ccccc2)sc2c1CCC2,1,0.5,0.7,53*,1,0.8
NC(=O)N/N=C/c1cn(-c2ccccc2)nc1-c1cccs1,0.3,0.7,0.9,27,70*,0.9
O=C(N/N=C/c1ccco1)c1cccc(N2CCCC2=O)c1,0.5,0.9,1,14,52*,1
CCCn1c(N)c(C(=S)NC(=O)C2CC2)c(=O)n(C)c1=O,1.1,0.5,1,52*,-10,0.9
CC(C)c1ccc(NC(=O)COC(=O)COc2ccccc2)cc1,1.1,0.8,0.9,21,-5,0.8
COc1cc(C(=O)NC(=S)NNC(=O)c2cnccn2)cc(OC)c1OC,1.1,0.5,1.3,51*,-8,0.9
Cc1ccc(S(=O)(=O)Nc2cccc(Cl)c2)cc1NC(=O)c1cccnc1,1.1,0.9,1,5,-5,1
N/C(=N\OC(=O)c1ccc(Cl)cc1)c1cccnc1,0.1,1,1,2,94*,1
